Laboratory results from ChEMBL document CHEMBL3244118, “3-(3-Substituted prop-1-enyl)cephalosporins” (1977).

Columns and labels:
Type in all cases: functional
[1] = system: Staphylococcus aureus; assay: Antibacterial activity against penicillin G-resistant Staphylococcus aureus ATCC 14154 by agar inclusion method
Method in brief: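 MIC by agar inclusion in brain heart infusion medium, pH 7.4, using twofold dilutions. Strain ATCC 14154 is penicillin G resistant. Values reported in […].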

[2] = system: Streptococcus pyogenes; assay: Antibacterial activity against Streptococcus pyogenes ATCC 8668 by agar inclusion method
Method in brief: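 MIC by agar inclusion, twofold dilutions in brain heart infusion medium at pH 7.4, reported in […].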

[3] = system: Staphylococcus aureus; assay: Antibacterial activity against Staphylococcus aureus Smith infected in sc dosed mouse assessed as survival of host administered 1 hr and 5 hrs post challenge measured 72 hrs post challenge
Method in brief: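 Mice infected ip with about 2×10^3 S. aureus Smith organisms per mouse, culture diluted in 4% hog gastric mucin for uniformly lethal infection. Twofold dilutions given sc in equally divided portions at 1 and 5 h postinfection, four groups of ten mice. Survivors observed for 72 h. PD50 (total mg/kg protecting 50%) calculated by probit analysis.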

With `CC(=O)OC/C=C/C1=C(C(=O)[O-])N2C(=O)[C@@H](NC(=O)Cc3cccs3)[C@H]2SC1.[Na+]` the MIC [1] was 560 µM, the MIC [2] was < 2 µM and the PD50 [3] was 1.85 µmol/kg.
In the case of `Cn1nnnc1SCC1=C(C(=O)[O-])N2C(=O)[C@@H](NC(=O)Cc3cccs3)[C@H]2SC1.[Na+]`, the MIC [1] is reported as 100 µM, the MIC [2] is reported as 13 µM and the PD50 [3] is reported as 1.69 µmol/kg.
`CC(=O)OCC1=C(C(=O)[O-])N2C(=O)[C@@H](NC(=O)Cc3cccs3)[C@H]2SC1.[Na+]` [CEPHALOTHIN SODIUM] gave an MIC [1] of 480 µM, an MIC [2] of 74 µM and a PD50 [3] of 3.54 µmol/kg.
For `Cn1nnnc1SC/C=C/C1=C(C(=O)[O-])N2C(=O)[C@@H](NC(=O)Cc3cccs3)[C@H]2SC1.[Na+]`, the MIC [1] was 200 µM, the MIC [2] was 1.6 µM and the PD50 [3] was 0.3 µmol/kg.
